The record followed here is ChEMBL document CHEMBL4190337, “Design, Synthesis, and Antibacterial Activity of a Multivalent Polycationic Calix[4]arene-NO Photodonor Conjugate” (ACS Med Chem Lett, 2017).

Data set [1] deals with Escherichia coli. The data set can be described thus: Bactericidal activity against Escherichia coli ATCC 10536 assessed as reduction in colony forming units at 0.25 mM irradiated with 450 mW xenon light after 30 mins by time kill assay. The data set is classed as functional. More on the design: scale not given: the % may be the effect or the level left. The method, boiled down:
(§1)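 Time-kill assay with the agent at 0.25 mM final in 5% EtOH/PBS, made from a 0.5 mM solution in 10% EtOH/PBS. Samples ran in duplicate, kept in the dark or illuminated, alongside PBS and 5% EtOH/PBS vehicle controls. Viable bacteria were counted as CFU/mL at set times and expressed as % and log reduction.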

For data set [2], the system named is Staphylococcus aureus. Put plainly: Bactericidal activity against Staphylococcus aureus ATCC 6538 assessed as log reduction in colony forming units at 0.25 mM irradiated with 450 mW xenon light after 20 mins by time kill assay. The data set is classed as functional. The method, boiled down:
as §1

In data set [3] the test system is Escherichia coli. The data set can be described thus: Bactericidal activity against Escherichia coli ATCC 10536 assessed as log reduction in colony forming units at 0.25 mM irradiated with 450 mW xenon light after 30 mins by time kill assay. The data set is classed as functional. An outline of the steps:
as §1

Data set [4] concerns Escherichia coli. The data set can be described thus: Bactericidal activity against Escherichia coli ATCC 10536 assessed as reduction in bacterial count at 0.25 mM after 30 mins under dark condition by time kill assay. It counts as functional, organism-based. An outline of the steps: as §1
For data set [5], the system named is Staphylococcus aureus. Put plainly: Bactericidal activity against Staphylococcus aureus ATCC 6538 assessed as reduction in bacterial count at 0.25 mM irradiated with 450 mW xenon light after 10 mins by time kill assay relative to control. Also on record: scale not given: the % may be the effect or the level left. The data set is classed as functional. An outline of the steps:
as §1

Data set [6] in a line: Cytotoxicity against human skin fibroblasts at 0.25 mM irradiated with 450 mW xenon light measured after 30 mins. Conditions: 0.5 h, 250 µM.
In data set [7] the test system is Staphylococcus aureus. Put plainly: Bactericidal activity against Staphylococcus aureus ATCC 6538 assessed as log reduction in colony forming units at 0.25 mM after 30 mins under dark condition by time kill assay. It counts as functional. The method, boiled down: as §1
A short description of data set [8]: Drug metabolism in MeOH/PBS solution assessed as […] release at 40 uM irradiated with 60 mW laser light by amperometric detection assay. It counts as functional. An outline of the steps:
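NO release was profiled in MeOH/PBS (20/80) at 40 µM under visible light irradiation (λexc = 405 nm), using an optically matched solution of a model NO photodonor for comparison.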

A short description of data set [9]: Drug metabolism in MeOH/PBS solution assessed as […] release by measuring shift in maximum absorption wavelength at 40 uM irradiated with 60 mW laser light by UV-vis absorption spectra analysis. The data set is classed as functional.
Data set [10] has as its system Staphylococcus aureus. Put plainly: Bactericidal activity against Staphylococcus aureus ATCC 6538 assessed as reduction in bacterial count at 0.25 mM irradiated with 450 mW xenon light after 20 mins by time kill assay relative to control. The data set is classed as functional. More on the design: scale not given: the % may be the effect or the level left. The method, boiled down: as §1

In data set [11] the test system is Staphylococcus aureus. The data set can be described thus: Bactericidal activity against Staphylococcus aureus ATCC 6538 assessed as reduction in bacterial count at 0.25 mM after 30 mins under dark condition by time kill assay relative to control. The data set is classed as functional. More on the design: scale not given: the % may be the effect or the level left. The method, boiled down:
as §1

Data set [12] relates to Staphylococcus aureus. Put plainly: Bactericidal activity against Staphylococcus aureus ATCC 6538 assessed as reduction in bacterial count at 0.25 mM irradiated with 450 mW xenon light up to 30 mins by time kill assay. It counts as functional, organism-based. An outline of the steps: as §1
The test system of data set [13] is Staphylococcus aureus. The data set can be described thus: Bactericidal activity against Staphylococcus aureus ATCC 6538 assessed as log reduction in colony forming units at 0.25 mM irradiated with 450 mW xenon light after 10 mins by time kill assay. The data set is classed as functional. The method, boiled down:
as §1

Data set [14] can be described thus: Drug metabolism in MeOH/PBS solution assessed as […] release at 170 uM irradiated with 60 mW laser light by amperometric detection assay. The data set is classed as functional. An outline of the steps:
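NO release followed during continuous visible-light irradiation at λexc 405 nm of optically matched solutions in MeOH/PBS (20/80), with the model donor at 170 µM; release profile recorded over irradiation time.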

Calls of active or inactive are those of the source. The rule behind the calls is not given here.

For `C[N+](C)(CCO)CCCOc1c2cc(CNc3ccc([N+](=O)[O-])c(C(F)(F)F)c3)cc1Cc1cc(CNc3ccc([N+](=O)[O-])c(C(F)(F)F)c3)cc(c1O)Cc1cc(CNc3ccc([N+](=O)[O-])c(C(F)(F)F)c3)cc(c1OCCC[N+](C)(C)CCO)Cc1cc(CNc3ccc([N+](=O)[O-])c(C(F)(F)F)c3)cc(c1O)C2.[Br-].[Br-]`, the Activity in [1] was 93.5%; in [2], greater than 3.31 log10CFU/ml; in data set [3] it was 1.2 log10CFU/ml; in data set [5], 99.2%; in data set [6], less than 15%; in data set [7], 1.96 log10CFU/ml. Further, the Activity is on record as greater than 99.95% in data set [10], 98.9% in [11] and 2.1 log10CFU/ml in data set [13]. Further, the result in [4] was inactive. Further, the Drug metabolism result in data set [8] and in [9] was “Metabolite detected” each time. Further, the outcome in data set [12] was Active.
Regarding `NCCCNc1ccc([N+](=O)[O-])c(C(F)(F)F)c1`, the Drug metabolism result in [14] is “Metabolite detected”.
